Assay results reported in ChEMBL document CHEMBL4706490, “New activators of eIF2α Kinase Heme-Regulated Inhibitor (HRI) with improved biophysical properties” (Eur J Med Chem, 2020).
pIC50: −log10 of the molar value. Activity calls are given as the source filed them. The rule behind the calls is not given here.

Columns and labels:
[1] = target: Eukaryotic translation initiation factor 2 subunit 1 (Homo sapiens) (UniProt P05198); test: Activation of eIF2alpha (unknown origin) assessed as fold stimulation ATF-4 surrogate eIF2alpha phosphorylation at 5 uM cell based Dual luciferase reporter assay; conditions: filed as activator
Procedure, shortened: (§1)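 Cells stably expressing firefly and renilla luciferase reporters were treated in 96-well plates at 10, 5, 2.5 and 1.25 µM and read with a dual glow luciferase kit. The firefly/renilla (F/R) ratio of each well was normalized to vehicle (DMSO) wells on the same plate, set at 1. Dose-response curves used triplicate points fitted to a logistic sigmoidal model.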

[2] = target: Eukaryotic translation initiation factor 2 subunit 1 (Homo sapiens) (UniProt P05198); test: Activation of eIF2alpha (unknown origin) assessed as fold stimulation ATF-4 surrogate eIF2alpha phosphorylation at 1.25 uM cell based Dual luciferase reporter assay; conditions: filed as activator; procedure, shortened: as §1
CRL-2813 = test: Effect on p27Kip1 expression in human CRL-2813 cells at 5 uM measured after 8 hrs Western blot analysis; assay type: functional, cell-based
Procedure, shortened: (§2)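 CRL-2813 melanoma cells were grown in serum-containing, antibiotic-free medium to 70% confluence and treated with 5 µM compound for 8 hours. Lysates were made in M-PER on ice, protein was normalized by BCA, and samples were separated by SDS-PAGE. Blots were probed for CHOP, p27Kip1, cyclin D1 and β-actin.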

MCF7 = test: Antiproliferative activity against human MCF7 cells transfected with HRI siRNA at 0.27 to 10 uM after 3 days by SRB assay; conditions: dose 0.27-10 µM, time 3.0 day
[3] = target: Eukaryotic translation initiation factor 2 subunit 1 (Homo sapiens) (UniProt P05198); test: Activation of eIF2alpha in human CRL-2813 cells assessed as increase in CHOP expression at 5 uM measured after 8 hrs Western blot analysis; assay type: cell-based; procedure, shortened: as §2
[4] = target: Eukaryotic translation initiation factor 2 subunit 1 (Homo sapiens) (UniProt P05198); test: Activation of eIF2alpha in human CRL-2813 cells assessed as decrease in cyclin D1 expression at 5 uM measured after 8 hrs Western blot analysis; assay type: cell-based; procedure, shortened: as §2
[5] = target: Eukaryotic translation initiation factor 2 subunit 1 (Homo sapiens) (UniProt P05198); test: Activation of eIF2alpha in human CRL-2813 cells assessed as eIF2alpha phosphorylation at 5 uM measured after 2 hrs Western blot analysis; assay type: cell-based
Procedure, shortened: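 Adherent human melanoma CRL-2813 cells were grown in serum-containing, antibiotic-free medium to 70% confluence and exposed to 5 µM compound or vehicle for 2 hours. Cells were lysed in M-PER on ice, and protein was quantified by BCA and boiled in Laemmli buffer. Lysates were run on SDS-PAGE and immunoblotted for phospho-Ser51 eIF2α, total eIF2α and β-actin.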

[6] = Antiproliferative activity against human CRL-2813 cells assessed as inhibition of cell growth measured after 5 days by SRB assay; assay type: functional, cell-based
Procedure, shortened: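 CRL-2813 cells in 96-well plates were kept for 5 days with 0.5 to 20 µM compound, then fixed in cold 10% trichloroacetic acid and stained with sulforhodamine B; bound dye absorbance was read. Percent growth was calculated as 100×[(T−T0)/(C−T0)] using day 5 treated, control and time-zero readings. IC50 is the concentration giving 50% growth inhibition.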

Sequence of Eukaryotic translation initiation factor 2 subunit 1 (Homo sapiens) (P05198 whole entry): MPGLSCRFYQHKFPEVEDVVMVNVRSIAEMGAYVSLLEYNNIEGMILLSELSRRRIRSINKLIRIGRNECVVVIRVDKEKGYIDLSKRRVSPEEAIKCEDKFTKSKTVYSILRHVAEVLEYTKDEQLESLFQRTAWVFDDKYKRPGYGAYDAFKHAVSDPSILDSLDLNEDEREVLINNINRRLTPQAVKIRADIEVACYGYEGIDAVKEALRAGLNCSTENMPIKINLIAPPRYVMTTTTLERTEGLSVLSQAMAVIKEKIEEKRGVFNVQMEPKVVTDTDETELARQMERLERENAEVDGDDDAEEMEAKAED

Row | Structure (SMILES) | fold change (FC) [1] | fold change (FC) [2] | pIC50 ([6]; Homo sapiens, CRL2813, 120 h) | further results
1 | N#Cc1cccc(NC(=O)NC2CC(Oc3ccc(C(F)(F)F)cc3)C2)c1 (stereo in doubt; cis) [listing 1 of 2 here] | 0.9 | 1.1 | – | –
2 | N#Cc1cc(NC(=O)NC2CC(Oc3ccc(C(F)(F)F)cc3)C2)cc(C(F)(F)F)c1 (trans isomer) [listing 1 of 2 here] | 10 | 4.4 | – | Activity (CRL-2813): inactive; Activity (MCF7): inactive; Activity ([3]; filed as activator): Active; Activity ([4]; filed as activator): Active; Activity ([5]; filed as activator): Active
3 | O=C(Nc1cccc(C(F)(F)F)c1)NC1CC(Oc2ccc(C(F)(F)F)cc2)C1 (cis isomer) [listing 1 of 2 here] | – | – | – | pIC50 ([6]; crl-2813): 5.59
4 | N#Cc1cccc(NC(=O)NC2CCC(Oc3ccc(C(F)(F)F)cc3)CC2)c1 (configuration not stated) | 6.1 | 1.9 | 5.80 | –
5 | O=C(Nc1cccc(C(F)(F)F)c1)NC1CCC(Oc2ccc(C(F)(F)F)cc2)CC1 (configuration not stated) | 9.2 | 3.6 | 6.05 | –
6 | N#Cc1cc(NC(=O)NC2CC(Oc3ccc(C(F)(F)F)cc3)C2)cc(C(F)(F)F)c1 (trans isomer) [listing 2 of 2 here] | – | – | 6.05 | –
7 | Cc1ccc(F)cc1NC(=O)NC1CCC(Oc2ccc(C(F)(F)F)cc2)CC1 (configuration not stated) | 1.5 | 1.8 | 5.28 | Activity (CRL-2813): inactive; Activity ([3]; filed as activator): Active; Activity ([4]; filed as activator): Active; Activity ([5]; filed as activator): Active
8 | O=C(Nc1ccc(F)c(F)c1)NC1CC(Oc2ccc(C(F)(F)F)cc2)C1 (trans isomer) | 4.5 | 2.2 | 5.26 | –
9 | N#Cc1ccc(NC(=O)NC2CCC(Oc3ccc(C(F)(F)F)cc3)CC2)c(F)c1 (configuration not stated) | 6.2 | 2.4 | 5.85 | –
10 | N#Cc1cccc(NC(=O)NC2CC(Oc3ccc(C(F)(F)F)cc3)C2)c1 (stereo in doubt; trans) [listing 1 of 2 here] | 3.5 | 1.6 | – | –
11 | N#Cc1cccc(NC(=O)N[C@H]2CC[C@H](Oc3ccc(C(F)(F)F)cc3)C2)c1 | 1.6 | 0.8 | 5.19 | –
12 | N#Cc1ccc(NC(=O)NC2CCC(Oc3ccc(C(F)(F)F)cc3)CC2)cc1F (trans isomer) | 10.4 | 5.5 | 6.34 | Activity (CRL-2813): inactive; Activity (MCF7): inactive; Activity ([3]; filed as activator): Active; Activity ([4]; filed as activator): Active; Activity ([5]; filed as activator): Active
13 | N#Cc1cccc(NC(=O)NC2CC(Oc3ccc(C(F)(F)F)cc3)C2)c1 (stereo in doubt; cis) [listing 2 of 2 here] | – | – | – | pIC50 ([6]; crl-2813): < 5.00
14 | Cc1ccc(F)cc1NC(=O)N[C@H]1CC[C@H](Oc2ccc(C(F)(F)F)cc2)C1 | 1.3 | 1.4 | 5.10 | –
15 | N#Cc1cc(NC(=O)N[C@H]2CC[C@H](Oc3ccc(C(F)(F)F)cc3)C2)cc(C(F)(F)F)c1 | 8.3 | 3.1 | 5.92 | –
16 | N#Cc1cccc(NC(=O)NC2CC(Oc3ccc(C(F)(F)F)cc3)C2)c1 (stereo in doubt; trans) [listing 2 of 2 here] | – | – | – | pIC50 ([6]; crl-2813): 5.31

Row | Structure (SMILES) | fold change (FC) [1] | fold change (FC) [2] | pIC50 ([6]; Homo sapiens, CRL2813, 120 h) | further results
17 | O=C(Nc1ccc(F)c(F)c1)NC1CCC(Oc2ccc(C(F)(F)F)cc2)CC1 (trans isomer) | 5.6 | 2.9 | 5.89 | –
18 | O=C(Nc1cccc(C(F)(F)F)c1)NC1CC(Oc2ccc(C(F)(F)F)cc2)C1 (trans isomer) [listing 1 of 2 here] | 6.5 | 2.4 | – | –
19 | O=C(Nc1ccc(F)c(F)c1)N[C@H]1CC[C@H](Oc2ccc(C(F)(F)F)cc2)C1 | 3.5 | 0.9 | 5.28 | –
20 | O=C(Nc1cccc(C(F)(F)F)c1)NC1CC(Oc2ccc(C(F)(F)F)cc2)C1 (cis isomer) [listing 2 of 2 here] | 6.2 | 1.2 | – | –
21 | O=C(Nc1cccc(F)c1F)NC1CCC(Oc2ccc(C(F)(F)F)cc2)CC1 (configuration not stated) | 9.9 | 4.7 | 5.80 | Activity (CRL-2813): inactive; Activity ([3]; filed as activator): Active; Activity ([4]; filed as activator): Active; Activity ([5]; filed as activator): Active
22 | N#Cc1cc(F)cc(NC(=O)N[C@H]2CC[C@H](Oc3ccc(C(F)(F)F)cc3)C2)c1 | 8 | 2.4 | 5.72 | –
23 | N#Cc1cc(NC(=O)NC2CCC(Oc3ccc(C(F)(F)F)cc3)CC2)cc(C(F)(F)F)c1 (configuration not stated) | 13.8 | 5.7 | 6.46 | Activity (CRL-2813): inactive; Activity (MCF7): inactive; Activity ([3]; filed as activator): Active; Activity ([4]; filed as activator): Active; Activity ([5]; filed as activator): Active
24 | O=C(Nc1cccc(F)c1F)NC1CC(Oc2ccc(C(F)(F)F)cc2)C1 (trans isomer) | 6.2 | 0.8 | 5.64 | –
25 | O=C(Nc1cccc(C(F)(F)F)c1)NC1CC(Oc2ccc(C(F)(F)F)cc2)C1 (trans isomer) [listing 2 of 2 here] | – | – | 5.47 | –
26 | N#Cc1cc(F)cc(NC(=O)NC2CCC(Oc3ccc(C(F)(F)F)cc3)CC2)c1 (configuration not stated) | 9.3 | 4.6 | 6.20 | Activity (CRL-2813): inactive; Activity (MCF7): inactive; Activity ([3]; filed as activator): Active; Activity ([4]; filed as activator): Active; Activity ([5]; filed as activator): Active
27 | Cc1ccc(F)cc1NC(=O)NC1CC(Oc2ccc(C(F)(F)F)cc2)C1 (configuration not stated) | 1.4 | 0.7 | < 5.00 | –
28 | O=C(Nc1cccc(C(F)(F)F)c1)N[C@H]1CC[C@H](Oc2ccc(C(F)(F)F)cc2)C1 | 7 | 1.2 | 5.60 | –
29 | N#Cc1cc(NC(=O)NC2CC(Oc3ccc(C(F)(F)F)cc3)C2)cc(C(F)(F)F)c1 (cis isomer) | 8.4 | 4.3 | – | –
30 | N#Cc1ccc(F)c(NC(=O)NC2CCC(Oc3ccc(C(F)(F)F)cc3)CC2)c1 (configuration not stated) | 1.5 | 1 | < 5.00 | Activity (CRL-2813): inactive; Activity [3]: inactive; Activity [4]: inactive; Activity [5]: inactive
31 | N#Cc1cc(F)cc(NC(=O)NC2CC(Oc3ccc(C(F)(F)F)cc3)C2)c1 (trans isomer) | 5.3 | 2 | 5.55 | –
32 | N#Cc1cc(NC(=O)NC2CCC(Oc3ccc(C(F)(F)F)cc3)CC2)ccc1F (configuration not stated) | 6.1 | 3.7 | 5.85 | –
